Tests used:
[1] = Antiproliferative activity against human SGC7901 cells after 48 hrs by MTT assay; format: functional, cell-based; conditions: SGC-7901, 48 h
In short: (§1)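 Cells were seeded at 3 × 10^3 per well and exposed 24 h later, while growing exponentially, to compounds at final concentrations of 1.25 to 40 for 48 h. MTT (5 mg/mL in PBS) was then added for 6 h. The medium was aspirated, the formazan dissolved in DMSO and absorbance read at 570 nm. Survival is relative to untreated cells; IC50 comes from triplicate wells in at least three independent experiments.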

[2] = tested on: KB; experiment: Induction of apoptosis in human KB cells assessed as late apoptotic cells level at 20 uM after 48 hrs by Annexin V and propidium iodide staining based flow cytometry (reference value: 2.26%); format: functional
In short: (§2)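 KB cells were plated in 6-well plates at 2.5 × 10^5 cells/mL and treated for 48 h. Adherent and floating cells were pooled, washed twice in PBS and stained with Annexin V and PI in binding buffer for 20 min at room temperature. Samples were read immediately on a FACSCalibur; untreated cells served as control. Values are means ± SE of at least three independent experiments.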

[3] = tested on: KB; experiment: Induction of apoptosis in human KB cells assessed as late apoptotic cells level at 10 uM after 48 hrs by Annexin V and propidium iodide staining based flow cytometry (reference value: 2.26%); format: functional; in short: as §2
[4] = tested on: KB; experiment: Induction of apoptosis in human KB cells assessed as viable cells level at 5 uM after 48 hrs by Annexin V and propidium iodide staining based flow cytometry (reference value: 87.4%); format: functional; in short: as §2
[5] = tested on: KB; experiment: Induction of apoptosis in human KB cells assessed as necrotic cells level at 20 uM after 48 hrs by Annexin V and propidium iodide staining based flow cytometry (reference value: 3.23%); format: functional; in short: as §2
[6] = Antiproliferative activity against human SMMC7721 cells after 48 hrs by MTT assay; format: functional, cell-based; conditions: SMMC-7721, 48 h; in short: as §1
[7] = tested on: KB; experiment: Induction of apoptosis in human KB cells assessed as early apoptotic cells level at 5 uM after 48 hrs by Annexin V and propidium iodide staining based flow cytometry (reference value: 7.08%); format: functional; in short: as §2
[8] = tested on: KB; experiment: Induction of apoptosis in human KB cells assessed as viable cells level at 20 uM after 48 hrs by Annexin V and propidium iodide staining based flow cytometry (reference value: 87.4%); format: functional; in short: as §2
[9] = Stability in 80% rat plasma assessed as parent compound remaining at 1 uM at 37 degC after 24 hrs by HPLC method; format: ADME, cell-free; conditions: read-out: Stability
In short: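 Thawed rat plasma was diluted to 80% v/v with 0.1 M PBS, pH 7.4. Compound was spiked from DMSO stock (1% v/v DMSO final) and held at 37 °C. Aliquots were quenched with two volumes of acetonitrile and centrifuged at 4 °C, 10,000 g, 10 min. Supernatants were run on HPLC with external standard; the result is percent parent remaining at 24 h, mean ± SD, n = 3.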

[10] = tested on: KB; experiment: Induction of apoptosis in human KB cells assessed as viable cells level at 10 uM after 48 hrs by Annexin V and propidium iodide staining based flow cytometry (reference value: 87.4%); format: functional; in short: as §2
[11] = tested on: A549; experiment: Antiproliferative activity against human A549 cells after 48 hrs by MTT assay; format: functional, cell-based; conditions: A549, 48 h; in short: as §1
[12] = tested on: B16; experiment: Antiproliferative activity against mouse B16 cells after 48 hrs by MTT assay; format: functional, cell-based; conditions: B16, 48 h; in short: as §1
[13] = tested on: KB; experiment: Induction of apoptosis in human KB cells assessed as late apoptotic cells level at 5 uM after 48 hrs by Annexin V and propidium iodide staining based flow cytometry (reference value: 2.26%); format: functional; in short: as §2
[14] = tested on: KB; experiment: Induction of apoptosis in human KB cells assessed as early apoptotic cells level at 10 uM after 48 hrs by Annexin V and propidium iodide staining based flow cytometry (reference value: 7.08%); format: functional; in short: as §2
[15] = Antiproliferative activity against human HL60 cells after 48 hrs by MTT assay; format: functional, cell-based; conditions: HL-60, 48 h; in short: as §1
[16] = tested on: KB; experiment: Antiproliferative activity against human KB cells after 48 hrs by MTT assay; format: functional, cell-based; in short: as §1
[17] = Chemical stability in 10 mM pH 7.4 PBS buffer assessed as parent compound remaining at 1 uM at 37 degC after 24 hrs by HPLC method; format: physicochemical; conditions: read-out: Stability
In short: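 DMSO stock was diluted into pre-warmed 10 mM PBS, pH 7.4, with 1% v/v DMSO final, and incubated at 37 °C. Aliquots were taken at set times and injected directly onto reversed-phase HPLC (ODS column, water + 0.1% TFA eluent, external standard). The result is percent parent remaining after 24 h, mean ± SD, n = 3.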

[18] = tested on: KB; experiment: Retention time of the compound in human KB cells lysates treated with 500 uM in presence of 10 mM cysteine by LC-HRMS method
[19] = tested on: KB; experiment: Induction of apoptosis in human KB cells assessed as necrotic cells level at 10 uM after 48 hrs by Annexin V and propidium iodide staining based flow cytometry (reference value: 3.23%); format: functional; in short: as §2
[20] = tested on: KB; experiment: Induction of apoptosis in human KB cells after 48 hrs by Annexin V and propidium iodide staining based flow cytometry; format: functional, cell-based; in short: as §2
[21] = tested on: KB; experiment: Prodrug conversion in human KB cells lysates assessed as formation of cysteine conjugates at 500 uM in presence of 10 mM cysteine by LC-HRMS method; format: ADME, cell-based, Lysate
In short: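 KB cells (5 × 10^6) were lysed by freeze/thaw. DMSO stock prepared just before use was added to lysate already containing cysteine, with DMSO matched in controls, and incubated at 37 °C. Aliquots taken at 30 min and 1 h were mixed with two volumes of acetonitrile and centrifuged (4 °C, 10,000 g, 10 min). They were analysed by LC-HRMS in positive mode using a water + 0.1% formic acid/methanol gradient.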

[22] = Antiproliferative activity against human HL7702 cells after 48 hrs by MTT assay; format: cell-based; conditions: L02, 48 h; in short: as §1
[23] = tested on: KB; experiment: Induction of apoptosis in human KB cells assessed as necrotic cells level at 5 uM after 48 hrs by Annexin V and propidium iodide staining based flow cytometry (reference value: 3.23%); format: functional; in short: as §2
[24] = tested on: KB; experiment: Induction of apoptosis in human KB cells assessed as early apoptotic cells level at 20 uM after 48 hrs by Annexin V and propidium iodide staining based flow cytometry (reference value: 7.08%); format: functional; in short: as §2

remaining at 24 h, 1 µM [9]: 24.2% | IC50 [11]: 7.5 µM | IC50 [12]: 4.84 µM | IC50 [16]: 6.47 µM | remaining at 24 h, 1 µM [17]: 109% | Retention_time [18]: 5.75 min | Retention_time [21]: 2.42 min
Compound: C=C1C(=O)[C@@]23[C@H](O)C[C@@H]4C(C)(C)C(=O)CC[C@@]4(C)[C@@H]2CC[C@@H]1[C@H]3O [GLAUCOCALYXIN A]
IC50 [1]: 11.7 µM | Activity [2]: 19% | Activity [3]: 6.89% | Activity [4]: 80.6% | Activity [5]: 3.59% | IC50 [6]: 8.11 µM | Activity [7]: 10.7% | Activity [8]: 43.9% | Activity [10]: 76.1% | Activity [13]: 3.69% | Activity [14]: 14.3% | IC50 [15]: 5.52 µM | Activity [19]: 2.69% | Activity [20]: Dose-dependent effect | IC50 [22]: 8.62 µM | Activity [23]: 4.95% | Activity [24]: 33.4%

— ChEMBL document CHEMBL3351782, “Synthesis and biological evaluation of glaucocalyxin A derivatives as potential anticancer agents” (Eur J Med Chem, 2014)
